pIC50, pKi: −log10 of the molar value. Calls of active or inactive are those of the source.
What was measured:
[1] = Displacement of [3H]flumazenil from CBR in bovine cortical membrane; type: cell membranes, Bos taurus
Procedure, shortened: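 Bovine or human cortical membranes washed free of endogenous GABA. […] Nonspecific binding with 10 µM diazepam. At least six concentrations over 3 log units, DMSO 2%. IC50 converted to Ki by Cheng-Prusoff (Kd 0.85 nM bovine, 0.91 nM human). Ki is the mean of three determinations.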

Bos taurus [2] = species on record: Bos taurus; test: Ratio of Ki for bovine CBR in absence of GABA to Ki for bovine CBR in presence of 50 uM GABA
[3] = Displacement of [3H]flumazenil from CBR in human cortical membrane; type: cell membranes
Procedure, shortened: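 Bovine or human cortical membranes washed free of endogenous GABA. Nonspecific binding with 10 µM diazepam. At least six concentrations over 3 log units, DMSO 2%. Ki is the mean of three determinations.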

Homo sapiens [4] = species on record: Homo sapiens; test: Ratio of Ki for human CBR in absence of GABA to Ki for human CBR in presence of 50 uM GABA
Rattus norvegicus [5] = species on record: Rattus norvegicus; test: Agonist activity at CBR in Sprague-Dawley rat brain cortex assessed as increase in chloride influx; type: functional, tissue-based
Bos taurus [6] = species on record: Bos taurus; test: Displacement of [3H]flumazenil from CBR in bovine cortical membrane at 10 uM; type: cell membranes
Rattus norvegicus [7] = species on record: Rattus norvegicus; test: Inverse agonist activity at CBR in Sprague-Dawley rat brain cortex assessed as decrease in chloride influx; type: functional
Homo sapiens [8] = species on record: Homo sapiens; test: Displacement of [3H]flumazenil from CBR in human cortical membrane at 10 uM; type: cell membranes
Mus musculus [9] = test: Anticonvulsant activity in CD1 albino mouse assessed as pentylenetetrazole-induced death latency time at 1 mg/kg, ip; type: functional, organism-based; set-up: dose 1 mg/kg
Procedure, shortened: (§1)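 Mice dosed po or ip in 1% CMC (10 mL/kg). Pentylenetetrazole 90 mg/kg sc given 30 min later; clonic generalized convulsions observed over 30 min. ANOVA/Fisher PLSD versus vehicle controls.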

Mus musculus [10] = test: Anticonvulsant activity in CD1 albino mouse assessed as pentylenetetrazole-induced convulsion latency time at 1 mg/kg, ip; type: functional, organism-based; set-up: dose 1 mg/kg; procedure, shortened: as §1
Mus musculus [11] = test: Effect on learning and memory performance in CD1 albino mouse assessed as training session latency at 1 mg/kg, ip by passive avoidance test; type: functional; details: route intraperitoneal
Procedure, shortened: (§2)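 Mice dosed po or ip in 1% CMC (10 mL/kg). Step-through passive avoidance in a two-compartment box (lit and dark, joined by guillotine door); latencies recorded in training and retention sessions. At least 15-20 mice per group; ANOVA/Fisher PLSD versus CMC controls.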

Mus musculus [12] = test: Antianxiety activity in CD1 albino mouse assessed as time spent in light at 1 mg/kg, ip by light-dark box method; type: functional; details: route intraperitoneal
Procedure, shortened: (§3)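 Male CD-1 mice given drug po or ip in 1% CMC at 10 mL/kg. Light/dark box: number of transfers between compartments and time spent in the lit side recorded. At least 15-20 mice per group; ANOVA/Fisher PLSD versus vehicle.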

Mus musculus [13] = test: Effect on ethanol-induced sleep in CD1 albino mouse assessed as induction time 1 mg/kg, ip; type: functional; details: route intraperitoneal
Procedure, shortened: (§4)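 Mice dosed po or ip in 1% CMC (10 mL/kg). Ethanol 4 g/kg ip given 30 min later. Sleep time taken as duration of loss of righting reflex, cut-off 210 min. At least 15-20 mice per group; ANOVA/Fisher PLSD.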

Mus musculus [14] = test: Effect on learning and memory performance in CD1 albino mouse assessed as retention session latency at 1 mg/kg, ip by passive avoidance test; type: functional; details: route intraperitoneal; procedure, shortened: as §2
Mus musculus [15] = test: Effect on ethanol-induced sleep in CD1 albino mouse time assessed as endurance time 1 mg/kg, ip; type: functional; details: route intraperitoneal; procedure, shortened: as §4
Mus musculus [16] = test: Antianxiety activity in CD1 albino mouse assessed as number of crosses at 0.3 mg/kg, po by light-dark box method; type: functional; procedure, shortened: as §3
Mus musculus [17] = test: Effect on learning and memory performance in CD1 albino mouse assessed as training session latency at 12.5 mg/kg, po by passive avoidance test; type: functional; procedure, shortened: as §2
Mus musculus [18] = test: Effect on ethanol-induced sleep in CD1 albino mouse assessed as induction time 12.5 mg/kg, po; type: functional; procedure, shortened: as §4
Mus musculus [19] = test: Antianxiety activity in CD1 albino mouse assessed as time spent in light at 0.3 mg/kg, po by light-dark box method; type: functional; procedure, shortened: as §3
Mus musculus [20] = test: Anticonvulsant activity in CD1 albino mouse assessed as pentylenetetrazole-induced convulsion latency time at 3 mg/kg, po; type: functional; procedure, shortened: as §1
Mus musculus [21] = test: Anticonvulsant activity in CD1 albino mouse assessed as pentylenetetrazole-induced death latency time at 12.5 mg/kg, po; type: functional; procedure, shortened: as §1
Mus musculus [22] = test: Antianxiety activity in CD1 albino mouse assessed as number of crosses at 6.5 mg/kg, po by light-dark box method; type: functional; procedure, shortened: as §3
Mus musculus [23] = test: Toxic myorelaxant activity in CD1 albino mouse assessed as number of falls in 30 secs at 3 mg/kg, po after 30 mins by rotarod test; type: toxicity, organism-based; set-up: dose 3 mg/kg, route oral; details: in vivo
Procedure, shortened: (§5)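 Male CD-1 mice, dosed po or ip in 1% CMC (10 mL/kg). Rota-rod at 16 rpm; falls counted over 30 s, 30 min after dosing. At least 15-20 mice per group; ANOVA with Fisher PLSD versus CMC/saline controls.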

Mus musculus [24] = test: Effect on learning and memory performance in CD1 albino mouse assessed as training session latency at 6.5 mg/kg, po by passive avoidance test; type: functional; procedure, shortened: as §2
Mus musculus [25] = test: Antianxiety activity in CD1 albino mouse assessed as time spent in light at 12.5 mg/kg, po by light-dark box method; type: functional; procedure, shortened: as §3
Mus musculus [26] = test: Effect on ethanol-induced sleep in CD1 albino mouse time assessed as endurance time 3 mg/kg, po; type: functional; procedure, shortened: as §4
Mus musculus [27] = test: Anticonvulsant activity in CD1 albino mouse assessed as pentylenetetrazole-induced death latency time at 6.5 mg/kg, po; type: functional; procedure, shortened: as §1
Mus musculus [28] = test: Effect on ethanol-induced sleep in CD1 albino mouse assessed as endurance time 12.5 mg/kg, po; type: functional; procedure, shortened: as §4
Mus musculus [29] = test: Toxic myorelaxant activity in CD1 albino mouse assessed as number of falls in 30 secs at 1 mg/kg, po after 30 mins by rotarod test; type: toxicity, organism-based; set-up: dose 1 mg/kg, route oral; details: in vivo; procedure, shortened: as §5
Mus musculus [30] = test: Anticonvulsant activity in CD1 albino mouse assessed as pentylenetetrazole-induced convulsion latency time at 12.5 mg/kg, po; type: functional; procedure, shortened: as §1
Mus musculus [31] = test: Toxic myorelaxant activity in CD1 albino mouse assessed as number of falls in 30 secs at 0.3 mg/kg, po after 30 mins by rotarod test; type: toxicity, organism-based; set-up: dose 0.3 mg/kg, route oral; details: in vivo; procedure, shortened: as §5
Mus musculus [32] = test: Effect on ethanol-induced sleep in CD1 albino mouse assessed as induction time 6.5 mg/kg, po; type: functional; procedure, shortened: as §4
Mus musculus [33] = test: Toxic myorelaxant activity in CD1 albino mouse assessed as number of falls in 30 secs at 6.5 mg/kg, po after 30 mins by rotarod test; type: toxicity, organism-based; set-up: dose 6.5 mg/kg, route oral; details: in vivo; procedure, shortened: as §5
Mus musculus [34] = test: Antianxiety activity in CD1 albino mouse assessed as number of crosses at 1 mg/kg, po by light-dark box method; type: functional; procedure, shortened: as §3
Mus musculus [35] = test: Effect on ethanol-induced sleep in CD1 albino mouse assessed as induction time at 3 mg/kg, po; type: functional; procedure, shortened: as §4
Mus musculus [36] = test: Antianxiety activity in CD1 albino mouse assessed as number of crosses at 12.5 mg/kg, po by light-dark box method; type: functional; procedure, shortened: as §3
Mus musculus [37] = test: Anticonvulsant activity in CD1 albino mouse assessed as pentylenetetrazole-induced death latency time at 3 mg/kg, po by; type: functional; procedure, shortened: as §1
Mus musculus [38] = test: Effect on learning and memory performance in CD1 albino mouse assessed as retention session latency at 12.5 mg/kg, po by passive avoidance test; type: functional; procedure, shortened: as §2
Mus musculus [39] = test: Antianxiety activity in CD1 albino mouse assessed as time spent in light at 6.5 mg/kg, po by light-dark box method; type: functional; procedure, shortened: as §3
Mus musculus [40] = test: Antianxiety activity in CD1 albino mouse assessed as time spent in light at 3 mg/kg, po by light-dark box method; type: functional; procedure, shortened: as §3
Mus musculus [41] = test: Antianxiety activity in CD1 albino mouse assessed as time spent in light at 1 mg/kg, po by light-dark box method; type: functional; procedure, shortened: as §3
Mus musculus [42] = test: Toxic myorelaxant activity in CD1 albino mouse assessed as number of falls in 30 secs at 12.5 mg/kg, po after 30 mins by rotarod test; type: toxicity, organism-based; set-up: dose 12.5 mg/kg, route oral; details: in vivo; procedure, shortened: as §5
Mus musculus [43] = test: Antianxiety activity in CD1 albino mouse assessed as number of crosses at 3 mg/kg, po by light-dark box method; type: functional; procedure, shortened: as §3
Mus musculus [44] = test: Effect on ethanol-induced sleep in CD1 albino mouse time assessed as endurance time 6.5 mg/kg, po; type: functional; procedure, shortened: as §4
Mus musculus [45] = test: Anticonvulsant activity in CD1 albino mouse assessed as pentylenetetrazole-induced convulsion latency time at 6.5 mg/kg, po; type: functional; procedure, shortened: as §1
Mus musculus [46] = test: Effect on learning and memory performance in CD1 albino mouse assessed as retention session latency at 6.5 mg/kg, po by passive avoidance test; type: functional; procedure, shortened: as §2
Mus musculus [47] = test: Effect on learning and memory performance in CD1 albino mouse assessed as retention session latency at 3 mg/kg, po by passive avoidance test; type: functional; procedure, shortened: as §2
Mus musculus [48] = test: Effect on learning and memory performance in CD1 albino mouse assessed as training session latency at 3 mg/kg, po by passive avoidance test; type: functional; procedure, shortened: as §2

CN1C(=O)CN=C(c2ccccc2F)c2cc([N+](=O)[O-])ccc21 [FLUNITRAZEPAM]
pKi [1]: 8.29
Ratio Ki (Bos taurus [2]): 1.68
pKi [3]: 8.19
Ratio Ki (Homo sapiens [4]): 1.6

CCOC(=O)c1ncn2c1CN=C(c1ccc([N+](=O)[O-])cc1)c1cc(F)ccc1-2
Activity (Rattus norvegicus [5]): Active
Activity (Bos taurus [6]): > 80%
Activity (Rattus norvegicus [7]): Active
pKi [1]: 7.83
Ratio Ki (Bos taurus [2]): 0.89
Activity (Homo sapiens [8]): > 80%
pKi [3]: 7.70
Ratio Ki (Homo sapiens [4]): 0.86

CN1C(=O)CN=C(c2ccccc2)c2cc(Cl)ccc21 [DIAZEPAM]
Activity (Mus musculus [9]): inactive
Activity (Mus musculus [10]): inactive
Time (Mus musculus [11]): 20.9 s
Time (Mus musculus [12]): 175.3 s
Time (Mus musculus [13]): 4.6 min
Time (Mus musculus [14]): 52.3 s
Time (Mus musculus [15]): >210 min

CCOC(=O)c1ncn2c1CN=C(c1ccc([N+](=O)[O-])cc1)c1ccccc1-2
pIC50 [1]: 8.74

CCOC(=O)c1ncn2c1CN(C)C(=O)c1cc(F)ccc1-2 [FLUMAZENIL]
pKi [1]: 8.72

CCOC(=O)c1ncn2c1CN=C(c1cccc([N+](=O)[O-])c1)c1cc(F)ccc1-2
Activity (Mus musculus [16]): 14.6
Time (Mus musculus [17]): 16 s
Time (Mus musculus [18]): 6.8 min
Activity (Rattus norvegicus [5]): Active
Activity (Mus musculus [19]): 123.7
Time (Mus musculus [20]): 18.7 min
Time (Mus musculus [21]): 39.8 min
Activity (Bos taurus [6]): > 80%
Activity (Rattus norvegicus [7]): Active
Activity (Mus musculus [22]): 5.4
pKi [1]: 8.36
Activity (Mus musculus [23]): 2.1
Time (Mus musculus [24]): 17.9 s
Time (Mus musculus [25]): 186.8 s
Time (Mus musculus [26]): 13.5 min
Time (Mus musculus [27]): 22.5 min
Ratio Ki (Bos taurus [2]): 1.19
Time (Mus musculus [28]): 177.8 min
Activity (Mus musculus [29]): 2.2
Time (Mus musculus [30]): 23.6 min
Activity (Mus musculus [31]): 2.3
Activity (Homo sapiens [8]): > 80%
Time (Mus musculus [32]): 7.3 min
Activity (Mus musculus [33]): 2.7
Activity (Mus musculus [34]): 8.6
Time (Mus musculus [35]): 6.1 min
Activity (Mus musculus [36]): 5.1
Time (Mus musculus [37]): 21.9 min
Time (Mus musculus [38]): 55.7 s
Time (Mus musculus [39]): 181.2 s
pKi [3]: 8.01
Time (Mus musculus [40]): 169.3 s
Time (Mus musculus [41]): 132 s
Activity (Mus musculus [42]): 4.4
Activity (Mus musculus [43]): 5.6
Time (Mus musculus [44]): 118.2 min
Time (Mus musculus [45]): 19.3 min
Time (Mus musculus [46]): 76.5 s
Time (Mus musculus [47]): 88.7 s
Time (Mus musculus [48]): 18.3 s
Time (Mus musculus [13]): 6.8 min
Ratio Ki (Homo sapiens [4]): 1.2
Time (Mus musculus [15]): 177.8 min
